# Reference: ChEMBL document CHEMBL4765328 (Eur J Med Chem, 2020)
# Active and inactive are the calls of the source. The rule behind the calls is not given here.
# Experiments:
# [1] = system: HeLa; assay: Downregulation of MAD-2 expression in human HeLa cells at 10 nM after 24 hrs by Western blot analysis; assay type: functional, cell-based
# How it was run: (§1)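 HeLa cells treated 24 or 48 h, then washed in cold PBS and lysed in 0.1% Triton X-100/RNase A at 0 °C. Lysates were cleared at 15,000 x g. 10 µg protein was run on SDS-PAGE and blotted to PVDF, blocked in 5% BSA, and probed 2 h at room temperature with primary antibodies. HRP secondary and ECL detection followed; β-actin reprobe served as loading control.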
# [2] = Cytotoxicity against normal human astrocytes assessed as inhibition of cell growth; assay type: cell-based, Astrocyte
# [3] = system: HT-29; assay: Antiproliferative activity against human HT-29 cells assessed as inhibition of cell growth; assay type: functional, cell-based
# How it was run: (§2)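 Growth inhibition of cancer cell lines read from dose-response curves; IC50 as mean ± SEM of at least three independent experiments.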
# [4] = species: Bos taurus; assay: Inhibition of [3H]colchicine binding to bovine brain tubulin at 0.5 uM relative to control; assay type: tissue-based
# How it was run: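 [3H]colchicine binding to purified tubulin, with tubulin at 0.5 µM and colchicine at 5 µM. Compounds tested at 5 and 0.5 µM. CA-4 was run in contemporaneous experiments for comparison.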
# [5] = system: HeLa; assay: Induction of apoptosis in human HeLa cells assessed as early apoptotic cells at 10 nM measured after 48 hrs by Annexin V-FITC/propidium iodide staining based flow cytometry (reference value: 2.1 %); assay type: functional
# [6] = system: HeLa; assay: Induction of apoptosis in human HeLa cells assessed as increase in bcl-2 phosphorylation at 10 nM after 48 hrs by Western blot analysis; assay type: functional, cell-based; how it was run: as §1
# [7] = system: HeLa; assay: Induction of apoptosis in human HeLa cells assessed as increase in PARP cleavage at 10 nM after 48 hrs by Western blot analysis; assay type: functional, cell-based; how it was run: as §1
# [8] = system: HeLa; assay: Induction of microtubule network depolymerization in human HeLa cells assessed as appearance of disorganised microtubules at 10 nM after 24 hrs by immunofluorescence staining based confocal microscopic analysis; assay type: cell-based
# How it was run: (§3)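 HeLa cells treated 24 h at 10, 50 or 100 nM. They were then fixed in cold 4% formaldehyde for 15 min and stained with anti-β-tubulin for 2 h at room temperature. Alexa 488 secondary and DAPI counterstain followed; imaged by confocal microscopy at 20X.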
# [9] = system: HeLa; assay: Induction of apoptosis in human HeLa cells assessed as viable cells at 10 nM measured after 48 hrs by Annexin V-FITC/propidium iodide staining based flow cytometry (reference value: 89.57 %); assay type: functional; conditions: read-out: Activity
# [10] = Cytotoxicity against mouse E0771 cells assessed as cell growth inhibition after 72 hrs by MTT assay; assay type: functional; conditions: EO771
# [11] = system: HeLa; assay: Induction of mitochondrial membrane potential loss in human HeLa cells assessed as cells with depolarized mitochondrial membrane at 10 nM after 24 hrs by JC-1 dye-based flow cytometric analysis (reference value: 5.7 %); assay type: functional
# [12] = system: HeLa; assay: Induction of apoptosis in human HeLa cells assessed as increase in bcl-2 phosphorylation at 10 nM after 24 hrs by Western blot analysis; assay type: functional, cell-based; how it was run: as §1
# [13] = Antitumor activity mouse E0771 cells implanted in C57BL/6 mouse assessed as reduction tumor mass at 15 mg/kg, ip administered every other day relative to control; assay type: functional, EO771; design: scale not given: the % may be the effect or the level left
# How it was run: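 Seven-week-old female C57BL/6 mice received 4 x 10^5 E0771 cells orthotopically in the mammary fat pad and were randomized once tumors were palpable. Dosing was ip every other day at 5 or 15 mg/kg, with DMSO vehicle in 100 µL. Caliper volume was V=(D×d²)/2, and tumor weight was taken at endpoint; n=5/group. Analysis used two-way ANOVA with Bonferroni.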
# [14] = system: SEM cells; assay: Potency index, ratio of CA-4 IC50 to compound IC50 for human SEM cells assessed as inhibition of cell growth; assay type: functional
# [15] = Cytotoxicity against PHA-stimulated human PBL assessed as inhibition of cell growth; assay type: cell-based; conditions: PHA-stimulated peripheral blood lymphocytes (PBL)
# How it was run: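 Peripheral blood lymphocytes from healthy donors, tested either unstimulated or stimulated with PHA; DMSO ≤0.25% final. Values are mean ± SEM of three separate experiments.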
# [16] = system: HeLa; assay: Induction of apoptosis in human HeLa cells assessed as late apoptotic cells at 10 nM measured after 48 hrs by Annexin V-FITC/propidium iodide staining based flow cytometry (reference value: 6.07 %); assay type: functional
# [17] = system: Jurkat; assay: Antiproliferative activity against human Jurkat cells assessed as inhibition of cell growth; assay type: functional, cell-based
# How it was run: (§4)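 Compounds from 10 mM DMSO stocks; final DMSO ≤0.25%. Growth inhibition of cancer cell lines read from dose-response curves; IC50 as mean ± SEM of at least three independent experiments.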
# [18] = system: HeLa; assay: Induction of apoptosis in human HeLa cells assessed as necrotic cells at 10 nM measured after 24 hrs by Annexin V-FITC/propidium iodide staining based flow cytometry (reference value: 2.26 %); assay type: functional
# [19] = system: HeLa; assay: Induction of microtubule network depolymerization in human HeLa cells assessed as appearance of disorganised microtubules at 50 nM after 24 hrs by immunofluorescence staining based confocal microscopic analysis; assay type: cell-based; how it was run: as §3
# [20] = system: HeLa; assay: Induction of mitochondrial membrane potential loss in human HeLa cells assessed as cells with polarized mitochondrial membrane at 10 nM after 48 hrs by JC-1 dye-based flow cytometric analysis (reference value: 94.3 %); assay type: functional
# [21] = system: HUVEC; assay: Antivascular activity against HUVEC assessed as inhibition of capillary like tube formation at 10 nM incubated for 1 hr by matrigel based assay; assay type: functional, cell-based; conditions: Homo sapiens
# How it was run: (§5)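 HUVECs used at passages 1–6 in M200 with low-serum growth supplement. 6 x 10^4 cells seeded on gelled Matrigel (37 °C, 30 min) and left 6 h to form tubes. Preformed networks then treated 1 h at 10 or 100 nM and photographed at five fields per well. Image analysis gave segment length, mesh area and number, covered area and branch points; three independent experiments.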
# [22] = system: HeLa; assay: Downregulation of MAD-2 expression in human HeLa cells at 10 nM after 48 hrs by Western blot analysis; assay type: functional, cell-based; how it was run: as §1
# [23] = system: HeLa; assay: Downregulation of BubR1 expression in human HeLa cells at 10 nM after 48 hrs by Western blot analysis; assay type: functional, cell-based; how it was run: as §1
# [24] = system: HeLa; assay: Downregulation of BubR1 expression in human HeLa cells at 10 nM after 24 hrs by Western blot analysis; assay type: functional, cell-based; how it was run: as §1
# [25] = system: Daoy; assay: Antiproliferative activity against human Daoy cells assessed as inhibition of cell growth; assay type: functional, cell-based; how it was run: as §4
# [26] = system: HUVEC; assay: Antivascular activity against HUVEC assessed as inhibition of capillary like tube formation at 100 nM incubated for 1 hr by matrigel based assay; assay type: functional, cell-based; conditions: Homo sapiens; how it was run: as §5
# [27] = Toxicity in C57BL/6 mouse implanted with mouse E0771 cells assessed as reduction in body weight at 15 mg/kg, ip administered every other day; assay type: organism-based; conditions: in vivo
# How it was run: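 Seven-week-old female C57BL/6 mice received 4 × 10^5 E0771 cells orthotopically into the mammary fat pad. Once tumors were palpable, mice were randomized and given ip injections every other day (15 or 5 mg/kg, or vehicle DMSO; CA-4P 30 mg/kg as reference). Body weight was followed during treatment; n = 5 mice/group.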
# [28] = system: HeLa; assay: Antiproliferative activity against human HeLa cells assessed as inhibition of cell growth; assay type: functional, cell-based; how it was run: as §2
# [29] = system: HeLa; assay: Induction of apoptosis in human HeLa cells assessed as increase in cleavage of caspase 9 at 10 nM after 24 hrs by Western blot analysis; assay type: functional, cell-based; how it was run: as §1
# [30] = system: SEM cells; assay: Antiproliferative activity against human SEM cells assessed as inhibition of cell growth; assay type: functional, cell-based; how it was run: as §4
smiles,measurement,setting,value
CCOc1ccc2c(C(=O)c3cc(OC)c(OC)c(OC)c3)c(N)oc2c1,Activity,[1],Active
same,GI50,[2],> 10000 nM
same,IC50,[3],2.1 nM
same,inhibition,[4],86%
same,Activity,[5],23.53%
same,Activity,[6],Active
same,Activity,[7],Active
same,Activity,[8],Active
same,viability at 0.01 µM,[9],31.3%
same,GI50,[10],15.6 nM
same,Activity,[11],24.3%
same,Activity,[12],Active
same,Activity,[13],45.7%
same,Ratio IC50,[14],16
same,GI50,[15],> 10000 nM
same,Activity,[16],23.53%
same,IC50,[17],0.28 nM
same,Activity,[18],14.77%
same,Activity,[19],Active
same,Activity,[20],45.3%
same,Activity,[21],Active
same,Activity,[22],Active
same,Activity,[23],Active
same,Activity,[24],Active
same,IC50,[25],0.005 nM
same,Activity,[26],Active
same,Activity,[27],Non-Toxic
same,IC50,[28],2.8 nM
same,Activity,[29],Active
same,IC50,[30],0.31 nM
